Test results taken from ChEMBL document CHEMBL4196161, “Lead Optimization of 5-Aryl Benzimidazolone- and Oxindole-Based AMPA Receptor Modulators Selective for TARP γ-8” (ACS Med Chem Lett, 2018).
In brackets after ≈: the same amount, converted by molar mass.

Key:
Homo sapiens = species on record: Homo sapiens; assay: Selectivity ratio of IC50 for recombinant human GluA1 flop isoform/TARPgamma2 expressed in HEK293F cells to IC50 for recombinant human GluA1 flop isoform/TARPgamma8 expressed in HEK293F cells; type: cell-based
In short: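 Calcium-flux (FLIPR) inhibition in HEK-293 cells, giving pIC50 for each receptor. For γ-8, cells expressed a human GluA1o–γ-8 fusion construct, with at least three assays run in triplicate and reported as mean ± SD. For γ-2, cells expressed human GluA1-flop cotransfected with γ-2. The ratio compares the γ-2 IC50 with the γ-8 IC50.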

[1] = Protein binding in rat plasma assessed as unbound fraction at 1 uM measured after 6 hrs by equilibrium dialysis method; type: ADME, cell-free
In short: (§1)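 Human or rat plasma protein binding at 1 μM compound, expressed as fraction unbound (fub).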

[2] = Hepatic extraction ratio in human liver microsomes at 1 uM measured after 60 mins in presence of NADPH by LC-MS/MS analysis; type: ADME, microsome; details: read-out: ERH
In short: (§2)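 Human or rat liver microsomal stability at 1 μM; results expressed as extraction ratio, i.e. predicted hepatic clearance divided by species-specific hepatic blood flow.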

Rattus norvegicus [3] = assay: Ex vivo receptor occupancy at GluA/TARPgamma8 in Sprague-Dawley rat assessed as reduction in [3H]JNJ-56022486 receptor labeling in hippocampus at 3 mg/kg, po at Tmax by autoradiography relative to control; type: functional
In short: (§3)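 Rats (Sprague–Dawley, n = 2/dose group) dosed orally with suspensions in 0.5% HPMC at 3 or 10 mg/kg; hippocampal GluA/γ-8 occupancy at Tmax by ex vivo autoradiography with [3H]12 radiotracer; brain (ng/g) and plasma (ng/mL) concentrations taken at Tmax.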

[4] = Clearance in Sprague-Dawley rat at 1 mg/kg, iv administered as single dose by LC-MS/MS analysis; type: ADME, organism-based; details: in vivo
In short: (§4)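 Single 1 mg/kg i.v. dose as a solution to Sprague–Dawley rats (n = 3/group); vehicle 20% HP-β-CD in one study series, 1:1 PEG400/H2O in the other; plasma PK parameters derived.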

GRIA1/CACNG2 = GRIA1/CACNG2 (Homo sapiens, UniProt P42261+Q9Y698); assay: Modulation of recombinant human GluA1 flop isoform/TARPgamma2 expressed in HEK293F cells assessed as blockade of glutamate-induced calcium flux by calcium 5/6 dye based FLIPR assay; type: cell-based
Chain of GRIA1/CACNG2 (P42261 whole entry, canonical isoform): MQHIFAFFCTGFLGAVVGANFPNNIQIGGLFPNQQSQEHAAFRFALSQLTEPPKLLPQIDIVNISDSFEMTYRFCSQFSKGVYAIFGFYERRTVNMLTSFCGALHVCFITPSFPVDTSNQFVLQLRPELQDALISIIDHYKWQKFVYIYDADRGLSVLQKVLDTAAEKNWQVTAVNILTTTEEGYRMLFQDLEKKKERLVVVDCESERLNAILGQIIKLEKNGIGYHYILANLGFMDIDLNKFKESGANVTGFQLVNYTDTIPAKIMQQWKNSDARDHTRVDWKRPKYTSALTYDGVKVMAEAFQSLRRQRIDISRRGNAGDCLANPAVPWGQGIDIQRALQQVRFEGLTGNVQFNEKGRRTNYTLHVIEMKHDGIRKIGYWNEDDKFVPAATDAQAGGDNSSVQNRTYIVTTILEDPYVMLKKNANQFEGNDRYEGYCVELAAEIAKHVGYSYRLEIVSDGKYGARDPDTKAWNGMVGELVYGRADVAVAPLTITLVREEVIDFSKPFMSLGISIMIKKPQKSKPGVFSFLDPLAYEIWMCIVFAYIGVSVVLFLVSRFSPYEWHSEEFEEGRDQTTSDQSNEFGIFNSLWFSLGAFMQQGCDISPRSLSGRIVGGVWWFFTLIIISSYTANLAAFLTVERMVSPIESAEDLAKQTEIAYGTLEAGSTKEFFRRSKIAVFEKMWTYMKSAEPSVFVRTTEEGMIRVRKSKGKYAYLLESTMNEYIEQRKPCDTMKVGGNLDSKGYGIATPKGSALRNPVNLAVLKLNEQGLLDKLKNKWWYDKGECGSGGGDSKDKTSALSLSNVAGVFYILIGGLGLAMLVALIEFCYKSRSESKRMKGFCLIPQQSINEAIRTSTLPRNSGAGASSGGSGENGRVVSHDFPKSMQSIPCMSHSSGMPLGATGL
Chain of GRIA1/CACNG2 (Q9Y698 whole entry, canonical isoform): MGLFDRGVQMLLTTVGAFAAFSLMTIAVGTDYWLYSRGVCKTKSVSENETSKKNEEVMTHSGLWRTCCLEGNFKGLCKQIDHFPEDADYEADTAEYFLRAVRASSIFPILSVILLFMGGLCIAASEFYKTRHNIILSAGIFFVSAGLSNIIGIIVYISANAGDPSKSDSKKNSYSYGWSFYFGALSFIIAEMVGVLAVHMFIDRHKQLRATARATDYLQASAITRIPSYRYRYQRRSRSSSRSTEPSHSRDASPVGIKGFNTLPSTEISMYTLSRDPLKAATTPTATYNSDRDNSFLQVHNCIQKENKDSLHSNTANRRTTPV
In short: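 HEK-293 cells transiently expressing human GluA1o cotransfected with γ-2; FLIPR calcium-flux read-out; pIC50 reported; n = 1, run in triplicate.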

Rattus norvegicus [5] = assay: Ex vivo receptor occupancy at GluA/TARPgamma8 in po dosed Sprague-Dawley rat assessed as brain concentration causing 50% reduction in [3H]JNJ-56022486 receptor labeling in hippocampus at ED50 at Tmax by autoradiography; type: functional, organism-based
In short: (§5)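 Oral dose–response in Sprague–Dawley rats, n = 3/dose (8 doses in one study; vehicle 0.5% HPMC or 20% HP-β-CD); hippocampal occupancy measured at Tmax by ex vivo autoradiography using [3H]-12; EC50 expressed against plasma (ng/mL) or brain (ng/g) exposure, ED50 against dose.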

[6] = Protein binding in human plasma assessed as unbound fraction at 1 uM measured after 6 hrs by equilibrium dialysis method; type: ADME, cell-free; in short: as §1
[7] = Thermodynamic solubility of the compound in fasted state simulated intestinal fluid at pH 6.5 incubated under stirred condition for 3 days; details: read-out: Therm_solubility
Rattus norvegicus [8] = assay: Ex vivo receptor occupancy at GluA/TARPgamma8 in po dosed Sprague-Dawley rat assessed as reduction in [3H]JNJ-56022486 receptor labeling in hippocampus measured within 10 mins by autoradiography; type: functional
[9] = Volume of distribution at steady state in Sprague-Dawley rat at 1 mg/kg, iv administered as single dose by LC-MS/MS analysis; type: ADME, organism-based; details: in vivo, read-out: Vdss; in short: as §4
[10] = Half life in Sprague-Dawley rat at 1 mg/kg, iv administered as single dose by LC-MS/MS analysis; type: ADME, organism-based; details: in vivo; in short: as §4
[11] = Thermodynamic solubility of the compound in simulated gastric fluid at pH 1.6 incubated under stirred condition for 3 days; type: physicochemical; details: read-out: Therm_solubility
In short: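 Thermodynamic solubility (μM) determined in simulated gastric fluid at pH 1.6 and in fasted state simulated intestinal fluid at pH 6.5.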

Rattus norvegicus [12] = assay: Ex vivo receptor occupancy at GluA/TARPgamma8 in po dosed Sprague-Dawley rat assessed as plasma concentration causing 50% reduction in [3H]JNJ-56022486 receptor labeling in hippocampus at Tmax by autoradiography; type: functional, organism-based; in short: as §5
Rattus norvegicus [13] = assay: Ex vivo receptor occupancy at GluA/TARPgamma8 in po dosed Sprague-Dawley rat assessed as plasma concentration causing 50% reduction in [3H]JNJ-56022486 receptor labeling in hippocampus at ED50 at Tmax by autoradiography; type: functional, organism-based; in short: as §5
[14] = Fraction unbound in rat brain at 5 uM after 5 hrs by equilibrium dialysis method; type: ADME, tissue-based
In short: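 Rat brain tissue binding, reported as fraction unbound, at 5 μM compound.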

Rattus norvegicus [15] = assay: Ex vivo receptor occupancy at GluA/TARPgamma8 in po dosed Sprague-Dawley rat assessed as brain concentration causing 50% reduction in [3H]JNJ-56022486 receptor labeling in hippocampus at Tmax by autoradiography; type: functional, organism-based; in short: as §5
[16] = Hepatic extraction ratio in rat liver microsomes at 1 uM measured after 60 mins in presence of NADPH by LC-MS/MS analysis; type: ADME, microsome; details: read-out: ERH; in short: as §2
Rattus norvegicus [17] = assay: Ex vivo receptor occupancy at GluA/TARPgamma8 in Sprague-Dawley rat assessed as reduction in [3H]JNJ-56022486 receptor labeling in hippocampus at 10 mg/kg, po at Tmax by autoradiography relative to control; type: functional; in short: as §3
[18] = Apparent permeability across apical to basolateral side in MDCK-MDR1 cells at 5 uM measured after 60 mins by LC-MS/MS analysis; type: ADME, cell-based, Canis lupus familiaris; details: dog
In short: (§6)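 Bidirectional apparent permeability measured in Madin–Darby canine kidney cells transfected with the MDR1 (P-gp) gene; Papp reported in ×10–6 cm/s.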

[19] = Apparent permeability across basolateral to apical side in MDCK-MDR1 cells at 5 uM measured after 60 mins by LC-MS/MS analysis; type: ADME, cell-based, Canis lupus familiaris; details: dog; in short: as §6
[20] = Ratio of unbound brain to plasma concentration in Sprague-Dawley rat at 1 mg/kg, iv or 5 mg/kg, po administered as single dose by LC-MS/MS analysis; type: ADME, organism-based; details: brain and plasma, read-out: K(p,uu,brain)
Rattus norvegicus [21] = assay: Toxicity in po dosed Sprague-Dawley rat assessed as effect on central nervous system functions measured after 14 days; type: organism-based; details: in vivo, 336 h
In short: (§7)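 Repeat-dose toleration study in rats over 14 days at 20 and 60 mg/kg/day; CNS observations recorded and liver assessed by histological analysis.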

[22] = Oral bioavailability in Sprague-Dawley rat at 5 mg/kg administered as single dose by LC-MS/MS analysis; type: ADME, organism-based; details: in vivo
In short: (§8)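 Sprague–Dawley rats (n = 3/group) given compound as a solution in 20% HP-β-CD, 1 mg/kg i.v. and 5 mg/kg p.o.; plasma pharmacokinetics derived from these arms.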

[23] = Volume of distribution at steady state in Sprague-Dawley rat at 1 mg/kg, iv or 5 mg/kg, po administered as single dose by LC-MS/MS analysis; type: ADME, organism-based; details: in vivo, read-out: Vdss; in short: as §4
Rattus norvegicus [24] = assay: Hepatotoxicity in Sprague-Dawley rat assessed as necrosis at 20 to 60 mg/kg, po measured after 14 days by histological analysis; type: toxicity, organism-based; details: in vivo, 336 h; in short: as §7
[25] = Cmax in Sprague-Dawley rat at 5 mg/kg, po administered as single dose by LC-MS/MS analysis; type: ADME, organism-based; parameters: dose 5 mg/kg, route oral; details: in vivo; in short: as §8
Rattus norvegicus [26] = assay: Ex vivo receptor occupancy at GluA/TARPgamma8 Sprague-Dawley rat assessed as plasma concentration causing 50% reduction in [3H]JNJ-56022486 receptor labeling in hippocampus po measured after 10 mins by autoradiography
Rattus norvegicus [27] = assay: Ex vivo receptor occupancy at GluA/TARPgamma8 in po dosed Sprague-Dawley rat assessed as plasma concentration causing reduction in [3H]JNJ-56022486 receptor labeling in hippocampus at 10 mg/kg, po at Tmax by autoradiography; type: functional, organism-based; in short: as §3
Rattus norvegicus [28] = assay: Ex vivo receptor occupancy at GluA/TARPgamma8 in po dosed Sprague-Dawley rat assessed as plasma concentration causing reduction in [3H]JNJ-56022486 receptor labeling in hippocampus at 3 mg/kg, po at Tmax by autoradiography; type: functional, organism-based; in short: as §3
GRIA1/CACNG8 = GRIA1/CACNG8 (Homo sapiens, UniProt P42261+Q8WXS5); assay: Modulation of recombinant human GluA1 flop isoform/TARPgamma8 expressed in HEK293F cells assessed as blockade of glutamate-induced calcium flux by calcium 5/6 dye based FLIPR assay; type: cell-based
Chain of GRIA1/CACNG8 (P42261 whole entry, the tested form may be a part, canonical isoform): as the sequence (P42261 whole entry, canonical isoform) above
Chain of GRIA1/CACNG8 (Q8WXS5 whole entry, the tested form may be a part, canonical isoform): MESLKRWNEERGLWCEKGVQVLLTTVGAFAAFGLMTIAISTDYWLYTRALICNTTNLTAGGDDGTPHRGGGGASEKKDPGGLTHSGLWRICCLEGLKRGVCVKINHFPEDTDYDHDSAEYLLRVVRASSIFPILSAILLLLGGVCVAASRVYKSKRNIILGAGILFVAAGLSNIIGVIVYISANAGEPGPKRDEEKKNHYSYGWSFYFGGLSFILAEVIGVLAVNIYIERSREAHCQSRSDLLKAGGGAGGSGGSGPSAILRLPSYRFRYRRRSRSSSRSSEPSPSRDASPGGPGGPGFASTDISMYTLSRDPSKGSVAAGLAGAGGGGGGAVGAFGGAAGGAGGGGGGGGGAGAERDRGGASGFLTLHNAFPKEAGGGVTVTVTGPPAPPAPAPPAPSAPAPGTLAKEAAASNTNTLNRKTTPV
In short: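 HEK-293 cells expressing a human GluA1o-γ-8 fusion construct; FLIPR calcium-flux read-out; pIC50 reported as mean and standard deviation of at least three assays run in triplicate.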

Row | SMILES | Ratio IC50 (Homo sapiens) | hepatic extraction ratio at 1 h, 1 µM [2] | clearance [4] | IC50 (GRIA1/CACNG2) | fraction unbound at 6 h, 1 µM [6] | solubility thermodynamic at 72 h [7] | ED50 (Rattus norvegicus [8]) | Vd [9] | half-life [10] | solubility thermodynamic at 72 h [11] | EC50 (Rattus norvegicus [12]) | EC50 (Rattus norvegicus [15]) | hepatic extraction ratio at 1 h, 1 µM [16] | Occ (Rattus norvegicus [17]) | Papp A→B at 1 h, 5 µM [18] | Papp B→A at 1 h, 5 µM [19] | Kp uu [20] | bioavailability [22] | Vd [23] | Cmax [25] | further results
1 | Cc1cc(-c2c(Cl)cccc2OC(F)(F)F)cc2c1NC(=O)C2 | > 1000 | 0.5 | 28 mL/min/kg | 10 µM | 0.3 | 55 µM (≈ 18.8 µg/mL) | 0.6 mg/kg | 3.5 L/kg | 114 min | < 4 µM | 0.009 µg/mL (≈ 0.0263 µM) | 71 ng/g | 0.4 |  |  |  |  |  |  |  | fraction unbound at 6 h, 1 µM [1]: 0.6; Occ (Rattus norvegicus [3]): 82%; EC50 (Rattus norvegicus [5]): 71 ng/g; EC50 (Rattus norvegicus [13]): 9 ng/mL (≈ 0.0263 µM); fraction unbound at 5 h, 5 µM [14]: 0.4
2 | Cc1cc(-c2c(Cl)cncc2OC(F)F)cc2c1NC(=O)C2 | > 1000 | < 0.3 | 19 mL/min/kg | > 10 µM |  | 64 µM (≈ 20.8 µg/mL) |  | 1.9 L/kg | 72 min | 140 µM (≈ 45.5 µg/mL) |  |  | 0.4 | 72% | 34 ×10⁻⁶ cm/s | 66 ×10⁻⁶ cm/s |  |  |  |  | 
3 | O=c1[nH]c2ccc(-c3c(Cl)cccc3OC(F)(F)F)cc2[nH]1 |  |  | 6.9 mL/min/kg |  | 0.3 | 74 µM (≈ 24.3 µg/mL) | 0.5 mg/kg |  | 348 min | < 4 µM |  | 545 ng/g |  |  | 22 ×10⁻⁶ cm/s | 24 ×10⁻⁶ cm/s | 0.6 | 133% | 3.3 L/kg | 1030 ng/mL | Activity (Rattus norvegicus [21]): Non-Toxic; Activity (Rattus norvegicus [24]): Toxic; EC50 (Rattus norvegicus [26]): 0.145 µg/mL (≈ 0.441 µM)
4 | Cc1cc(-c2c(Cl)cncc2OC(F)(F)F)cc2c1NC(=O)C2 | > 1000 | < 0.3 | 37 mL/min/kg | > 10 µM |  | 45 µM (≈ 15.4 µg/mL) | 5.4 mg/kg | 2.7 L/kg | 84 min | 11 µM (≈ 3.77 µg/mL) |  |  | 0.5 | 86% | 44 ×10⁻⁶ cm/s | 51 ×10⁻⁶ cm/s |  |  |  |  | Cp (Rattus norvegicus [27]): 2050 ng/mL; Cp (Rattus norvegicus [28]): 87 ng/mL; IC50 (GRIA1/CACNG8): 2.51 nM
5 | O=c1[nH]c2ccc(-c3c(Cl)cccc3C3CC3)cc2[nH]1 |  | < 0.3 | 21 mL/min/kg | > 10 µM | 0.2 | 90 µM (≈ 25.6 µg/mL) | 3.2 mg/kg |  | 162 min | < 4 µM | 0.486 µg/mL (≈ 1.71 µM) | 1611 ng/g | 0.5 |  | 10 ×10⁻⁶ cm/s | 18 ×10⁻⁶ cm/s | 0.3 | 121% | 4.6 L/kg | 502 ng/mL | 
